Assay results as given in the array DNA melting data of Ke et al. (doi:10.1101/2024.01.08.574731).

Key:
[1] = folding enthalpy; higher = less favourable; fluorescence melt of hairpins on a sequencing array, two-state fit; settings: sodium 0.088 M
Procedure, shortened: (§1)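 Cy3 signals were normalised both to pre-quench Cy3 and to control constructs. They came from library hairpins carrying annealed Cy3 and quencher oligos on a sequenced MiSeq flow cell, imaged in 50 mM Na-HEPES pH 8.0, 25 mM NaCl, in 2.5 °C steps up to 60 °C. Bootstrapped two-state fits gave melting temperature and folding enthalpy, and four replicates were combined by inverse variance. Fitted temperatures were then raised by 9.35 °C to match UV melts.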

[2] = melting temperature; fluorescence melt of hairpins on a sequencing array, two-state fit, raised by 9.35 °C to match UV melts; settings: sodium 0.088 M
Procedure, shortened: as §1

Row | Sequence | folding enthalpy [1] | Tm [2]
1 | GATCAGTTGCTGATC ((((((...)))))) | -34.1 kcal/mol | 48.8 °C
2 | GATCATAAGCATGATC ((((((....)))))) | -31.5 kcal/mol | 46.5 °C
3 | GATCATAAGTATGATC ((((((....)))))) | -33.6 kcal/mol | 47.7 °C
4 | GATCATACGGATGATC ((((((....)))))) | -39.6 kcal/mol | 47.1 °C
5 | GATCATAGTATGATC ((((((...)))))) | -35.6 kcal/mol | 47.2 °C
6 | GATCATAGTGATGATC ((((((....)))))) | -36.5 kcal/mol | 47.3 °C
7 | GATCATAGTTATGATC ((((((....)))))) | -40 kcal/mol | 48.2 °C
8 | GATCATATATATGATC ((((((....)))))) | -42 kcal/mol | 48.8 °C
9 | GATCATATCCATGATC ((((((....)))))) | -35.8 kcal/mol | 47.4 °C
10 | GATCATATGGATGATC ((((((....)))))) | -28.1 kcal/mol | 46.1 °C
11 | GATCATATGTATGATC ((((((....)))))) | -41.6 kcal/mol | 48.6 °C
12 | GATCATCACAATGATC ((((((....)))))) | -44.1 kcal/mol | 47.7 °C
13 | GATCATCACATGATC ((((((...)))))) | -36.7 kcal/mol | 49.1 °C
14 | GATCATCAGATGATC ((((((...)))))) | -35.1 kcal/mol | 44.5 °C
15 | GATCATCAGCATGATC ((((((....)))))) | -22.3 kcal/mol | 45 °C
16 | GATCATCAGGATGATC ((((((....)))))) | -36 kcal/mol | 50.6 °C
17 | GATCATCCACATGATC ((((((....)))))) | -34.7 kcal/mol | 46.4 °C
18 | GATCATCCCTATGATC ((((((....)))))) | -37.4 kcal/mol | 47.5 °C
19 | GATCATCCGCATGATC ((((((....)))))) | -35.9 kcal/mol | 47.8 °C
20 | GATCATCCTCATGATC ((((((....)))))) | -33.4 kcal/mol | 45.7 °C
21 | GATCATCCTTATGATC ((((((....)))))) | -37 kcal/mol | 46.3 °C
22 | GATCATCGCATGATC ((((((...)))))) | -31.4 kcal/mol | 49.6 °C
23 | GATCATCTGAATGATC ((((((....)))))) | -33.6 kcal/mol | 46.3 °C
24 | GATCATCTGTATGATC ((((((....)))))) | -36.2 kcal/mol | 47.1 °C

Row | Sequence | folding enthalpy [1] | Tm [2]
25 | GATCATGAGATGATC ((((((...)))))) | -32.5 kcal/mol | 43.4 °C
26 | GATCATGAGGATGATC ((((((....)))))) | -38.4 kcal/mol | 43.7 °C
27 | GATCATGATATGATC ((((((...)))))) | -31.3 kcal/mol | 48.4 °C
28 | GATCATGATTATGATC ((((((....)))))) | -29.5 kcal/mol | 47.5 °C
29 | GATCATGCAAATGATC ((((((....)))))) | -39.7 kcal/mol | 55.4 °C
30 | GATCATGCAGATGATC ((((((....)))))) | -39.3 kcal/mol | 51.4 °C
31 | GATCATGCCGATGATC ((((((....)))))) | -40.8 kcal/mol | 49.5 °C
32 | GATCATGCGAATGATC ((((((....)))))) | -46.8 kcal/mol | 53.8 °C
33 | GATCATGCGTATGATC ((((((....)))))) | -39 kcal/mol | 48.3 °C
34 | GATCATGCTCATGATC ((((((....)))))) | -44.1 kcal/mol | 51.3 °C
35 | GATCATGGAAACATGGTC ((.((((....)))).)) | -25.8 kcal/mol | 46.6 °C
36 | GATCATGGCCATGATC ((((((....)))))) | -49.5 kcal/mol | 56.3 °C
37 | GATCATGGTGATGATC ((((((....)))))) | -39.4 kcal/mol | 49 °C
38 | GATCATGGTTATGATC ((((((....)))))) | -40.7 kcal/mol | 48.3 °C
39 | GATCATGTAAATGATC ((((((....)))))) | -38.9 kcal/mol | 56.6 °C
40 | GATCATGTATATGATC ((((((....)))))) | -41.7 kcal/mol | 55.3 °C
41 | GATCATGTCGATGATC ((((((....)))))) | -37.1 kcal/mol | 51 °C
42 | GATCATGTCTATGATC ((((((....)))))) | -38.9 kcal/mol | 53.1 °C
43 | GATCATTAAATGATC ((((((...)))))) | -28.6 kcal/mol | 44 °C
44 | GATCATTAACATGATC ((((((....)))))) | -28.6 kcal/mol | 44.7 °C
45 | GATCATTACTATGATC ((((((....)))))) | -41.7 kcal/mol | 48.6 °C
46 | GATCATTCCCATGATC ((((((....)))))) | -42.6 kcal/mol | 46.8 °C
47 | GATCATTCCGATGATC ((((((....)))))) | -41.3 kcal/mol | 49.1 °C
48 | GATCATTCGAATGATC ((((((....)))))) | -46.8 kcal/mol | 50.5 °C

Row | Sequence | folding enthalpy [1] | Tm [2]
49 | GATCATTCTCATGATC ((((((....)))))) | -32.8 kcal/mol | 47.1 °C
50 | GATCATTGACATGATC ((((((....)))))) | -24.1 kcal/mol | 43.6 °C
51 | GATCATTGCGATGATC ((((((....)))))) | -38.8 kcal/mol | 51.8 °C
52 | GATCATTTAATGATC ((((((...)))))) | -27.6 kcal/mol | 48 °C
53 | GATCATTTAGATGATC ((((((....)))))) | -37.4 kcal/mol | 47.6 °C
54 | GATCATTTCTATGATC ((((((....)))))) | -41.4 kcal/mol | 48.6 °C
55 | GATCATTTGAATGATC ((((((....)))))) | -35.4 kcal/mol | 48.2 °C
56 | GATCATTTGTATGATC ((((((....)))))) | -36 kcal/mol | 47.4 °C
57 | GATCATTTTGATGATC ((((((....)))))) | -51.2 kcal/mol | 49.5 °C
58 | GATCATTTTTATGATC ((((((....)))))) | -40 kcal/mol | 49.1 °C
59 | GATCCAAACTTGGATC ((((((....)))))) | -39.4 kcal/mol | 53.1 °C
60 | GATCCAAATATGGATC ((((((....)))))) | -34.1 kcal/mol | 49.4 °C
61 | GATCCAACAGTGGATC ((((((....)))))) | -32.1 kcal/mol | 47.1 °C
62 | GATCCAACGTTGGATC ((((((....)))))) | -58.1 kcal/mol | 55.6 °C
63 | GATCCAAGCATGGATC ((((((....)))))) | -41.2 kcal/mol | 51.8 °C
64 | GATCCAAGGTGGATC ((((((...)))))) | -32.6 kcal/mol | 51.1 °C
65 | GATCCAAGTTGGATC ((((((...)))))) | -35.7 kcal/mol | 49.1 °C
66 | GATCCAATACTGGATC ((((((....)))))) | -40 kcal/mol | 48.6 °C
67 | GATCCAATATTGGATC ((((((....)))))) | -41.7 kcal/mol | 52.2 °C
68 | GATCCAATGTTGGATC ((((((....)))))) | -35 kcal/mol | 52.6 °C
69 | GATCCACAAATGGATC ((((((....)))))) | -32.9 kcal/mol | 47.5 °C
70 | GATCCACAACTGGATC ((((((....)))))) | -34.5 kcal/mol | 47 °C
71 | GATCCACAGATGGATC ((((((....)))))) | -38.6 kcal/mol | 49 °C
72 | GATCCACATATGGATC ((((((....)))))) | -41.2 kcal/mol | 50.6 °C
